Test results: ChEMBL document CHEMBL2074148, “Interaction of human and rat organic anion transporter 2 with various cephalosporin antibiotics” (Eur J Pharmacol, 2003)
One block for each molecule: values may come before it.

Legend:
Format in all cases: functional, cell-based
[1] = molecular target: T1, Solute carrier family 22 member 7 (Homo sapiens, UniProt Q9Y694); assay: (§1) TP_TRANSPORTER: inhibition of PGF2alpha in OAT2-S2 cells
T1 sequence (Q9Y694 whole entry): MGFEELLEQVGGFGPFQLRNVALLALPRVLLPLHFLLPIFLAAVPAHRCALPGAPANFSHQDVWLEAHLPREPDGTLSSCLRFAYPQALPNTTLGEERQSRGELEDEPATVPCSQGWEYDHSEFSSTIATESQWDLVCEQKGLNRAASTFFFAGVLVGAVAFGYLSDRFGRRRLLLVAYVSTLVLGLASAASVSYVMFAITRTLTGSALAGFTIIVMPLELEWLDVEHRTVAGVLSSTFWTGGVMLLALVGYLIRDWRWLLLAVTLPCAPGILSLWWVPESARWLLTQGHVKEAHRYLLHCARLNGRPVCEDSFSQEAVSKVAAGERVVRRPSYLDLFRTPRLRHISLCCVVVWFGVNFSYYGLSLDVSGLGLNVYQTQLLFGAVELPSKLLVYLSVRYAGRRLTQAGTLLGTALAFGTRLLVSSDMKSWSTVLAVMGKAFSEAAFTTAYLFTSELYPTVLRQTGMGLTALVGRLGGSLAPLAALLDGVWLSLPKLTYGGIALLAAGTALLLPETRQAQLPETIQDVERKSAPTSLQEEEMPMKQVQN
Procedure, shortened: (§2)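 S2 cells stably expressing human or rat OAT2, seeded at 1 × 10^5 cells/well and grown for 2 days. Washed, then preincubated 10 min at 37 °C in D-PBS (pH 7.4). Uptake of 50 nM [3H]prostaglandin F2α measured at 37 °C with or without various concentrations of cephalosporin: 20 s for human OAT2, 2 min for rat OAT2. Stopped with ice-cold D-PBS; cells lysed in 0.1 N NaOH; scintillation counting.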

[2] = molecular target: T2, Solute carrier family 22 member 7 (Rattus norvegicus, UniProt Q5RLM2); assay: as §1; procedure, shortened: as §2
T2 sequence (Q5RLM2 whole entry): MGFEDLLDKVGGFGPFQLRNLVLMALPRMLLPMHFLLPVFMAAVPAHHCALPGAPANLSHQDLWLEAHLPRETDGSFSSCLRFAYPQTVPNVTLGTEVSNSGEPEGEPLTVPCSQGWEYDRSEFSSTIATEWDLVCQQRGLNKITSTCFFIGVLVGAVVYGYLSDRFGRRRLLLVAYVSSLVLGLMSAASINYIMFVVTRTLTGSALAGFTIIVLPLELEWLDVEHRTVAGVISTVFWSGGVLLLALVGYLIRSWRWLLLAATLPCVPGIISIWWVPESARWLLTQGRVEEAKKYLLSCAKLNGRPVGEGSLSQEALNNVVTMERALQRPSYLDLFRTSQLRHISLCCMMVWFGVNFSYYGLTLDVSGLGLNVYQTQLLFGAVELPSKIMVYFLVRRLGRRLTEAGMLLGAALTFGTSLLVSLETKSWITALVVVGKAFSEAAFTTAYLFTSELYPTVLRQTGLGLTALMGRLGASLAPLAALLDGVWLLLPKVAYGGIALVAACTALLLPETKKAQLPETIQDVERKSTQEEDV

[3] = molecular target: T3, Solute carrier family 22 member 11 (Homo sapiens, UniProt Q9NSA0); assay: TP_TRANSPORTER: cell viability in OAT4-S2 cells
T3 sequence (Q9NSA0 whole entry): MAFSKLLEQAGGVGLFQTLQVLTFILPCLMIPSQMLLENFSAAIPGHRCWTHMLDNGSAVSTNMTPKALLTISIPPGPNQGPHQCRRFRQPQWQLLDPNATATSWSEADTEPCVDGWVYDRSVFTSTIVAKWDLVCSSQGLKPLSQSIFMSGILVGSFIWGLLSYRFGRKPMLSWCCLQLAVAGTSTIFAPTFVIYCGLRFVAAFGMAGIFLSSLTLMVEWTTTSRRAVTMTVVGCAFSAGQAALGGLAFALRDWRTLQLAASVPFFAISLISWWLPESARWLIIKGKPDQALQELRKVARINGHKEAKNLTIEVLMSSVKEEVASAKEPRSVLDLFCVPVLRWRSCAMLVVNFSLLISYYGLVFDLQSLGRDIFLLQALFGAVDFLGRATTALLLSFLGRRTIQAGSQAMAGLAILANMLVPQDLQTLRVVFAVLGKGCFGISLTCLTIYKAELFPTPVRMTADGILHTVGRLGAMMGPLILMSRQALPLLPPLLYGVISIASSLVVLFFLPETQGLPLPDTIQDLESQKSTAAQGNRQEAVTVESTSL
Procedure, shortened: (§3)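 S2 cells stably transfected with the human OAT (pcDNA3.1), alongside mock-transfected controls, were seeded at 1 × 10^5 cells/well and cultured for 2 days. Cells were then exposed to 5 mM cephalosporin, with or without 1 mM probenecid, at 33 °C for 24 h. MTT was added for a further 4 h at 33 °C. Cells were solubilized in isopropanol/HCl and OD read at 570 nm (630 nm reference). Four determinations; mean ± S.E.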

[4] = molecular target: T4, Organic anion transporter 3 (Homo sapiens, UniProt Q8TCC7); assay: TP_TRANSPORTER: cell viability in OAT3-S2 cells; procedure, shortened: as §3
T4 sequence (Q8TCC7 whole entry): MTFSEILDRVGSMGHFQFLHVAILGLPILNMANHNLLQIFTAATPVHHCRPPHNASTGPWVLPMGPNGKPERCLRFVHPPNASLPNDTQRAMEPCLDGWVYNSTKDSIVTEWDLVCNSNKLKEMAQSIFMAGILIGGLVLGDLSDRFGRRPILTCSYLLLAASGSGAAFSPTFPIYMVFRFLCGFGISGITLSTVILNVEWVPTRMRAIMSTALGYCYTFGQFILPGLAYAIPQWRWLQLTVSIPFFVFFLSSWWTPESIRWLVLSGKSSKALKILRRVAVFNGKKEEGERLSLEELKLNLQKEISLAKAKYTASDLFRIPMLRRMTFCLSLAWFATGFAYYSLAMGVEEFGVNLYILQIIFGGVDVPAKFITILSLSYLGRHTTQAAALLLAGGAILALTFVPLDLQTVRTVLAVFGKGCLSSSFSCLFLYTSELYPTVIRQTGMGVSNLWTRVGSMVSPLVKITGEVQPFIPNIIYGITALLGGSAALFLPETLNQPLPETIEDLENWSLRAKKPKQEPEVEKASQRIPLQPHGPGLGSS

[5] = substrate: CCCCC[C@H](O)/C=C/[C@@H]1[C@@H](C/C=C\CCCC(=O)O)[C@@H](O)C[C@H]1O; assay: TP_TRANSPORTER: uptake in OAT2-S2 cells

IC50 [1]: 1410 µM
IC50 [2]: 1500 µM
Molecule: CC(=O)OCC1=C(C(=O)O)N2C(=O)[C@@H](NC(=O)Cc3cccs3)[C@H]2SC1 [CEPHALOTHIN]

IC50 [1]: 1330 µM
IC50 [2]: 1620 µM
Molecule: CCN1CCN(C(=O)N[C@@H](C(=O)N[C@@H]2C(=O)N3C(C(=O)O)=C(CSc4nnnn4C)CS[C@H]23)c2ccc(O)cc2)C(=O)C1=O [CEFOPERAZONE]

IC50 [1]: 1570 µM
IC50 [2]: 3180 µM
Molecule: Cn1nnnc1SCC1=C(C(=O)O)N2C(=O)[C@@H](NC(=O)[C@H](O)c3ccccc3)[C@H]2SC1 [CEFAMANDOLE]

Further lines, the molecule ahead of its results:

Molecule: CO/N=C(\C(=O)N[C@@H]1C(=O)N2C(C(=O)O)=C(COC(C)=O)CS[C@H]12)c1csc(N)n1 [CEFOTAXIME]
IC50 [1]: 4680 µM
IC50 [2]: > 5000 µM

Molecule: O=C(Cc1cccs1)N[C@@H]1C(=O)N2C(C(=O)[O-])=C(C[n+]3ccccc3)CS[C@H]12 [CEPHALORIDINE]
Activity [3]: substrate []
Activity [4]: substrate []
IC50 [1]: 4480 µM
IC50 [2]: > 5000 µM

B1: Solute carrier family 22 member 7 (Rattus norvegicus) (protein)
chain: MGFEDLLDKVGGFGPFQLRNLVLMALPRMLLPMHFLLPVFMAAVPAHHCALPGAPANLSHQDLWLEAHLPRETDGSFSSCLRFAYPQTVPNVTLGTEVSNSGEPEGEPLTVPCSQGWEYDRSEFSSTIATEWDLVCQQRGLNKITSTCFFIGVLVGAVVYGYLSDRFGRRRLLLVAYVSSLVLGLMSAASINYIMFVVTRTLTGSALAGFTIIVLPLELEWLDVEHRTVAGVISTVFWSGGVLLLALVGYLIRSWRWLLLAATLPCVPGIISIWWVPESARWLLTQGRVEEAKKYLLSCAKLNGRPVGEGSLSQEALNNVVTMERALQRPSYLDLFRTSQLRHISLCCMMVWFGVNFSYYGLTLDVSGLGLNVYQTQLLFGAVELPSKIMVYFLVRRLGRRLTEAGMLLGAALTFGTSLLVSLETKSWITALVVVGKAFSEAAFTTAYLFTSELYPTVLRQTGLGLTALMGRLGASLAPLAALLDGVWLLLPKVAYGGIALVAACTALLLPETKKAQLPETIQDVERKSTQEEDV
Km [5]: 0.414 µM
